# Measurements: ChEMBL document CHEMBL2040715, “Discovery of a Potent HIV Integrase Inhibitor that Leads to a Prodrug with Significant anti-HIV Activity” (ACS Med Chem Lett, 2011)
# Experiments:
# [1] = system: Human immunodeficiency virus 1; test: Antiviral activity against HIV1 infected in MAGI cells by beta-galactosidase reporter gene assay; type: functional, organism-based; details: Human immunodeficiency virus 1, MAGI
# How it was run: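 HIV-1 infection of MAGI cells, with raltegravir as the MOI-sensitive positive control validating each run. EC50 and EC90 were determined.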
# [2] = biological target: Human immunodeficiency virus type 1 integrase (Human immunodeficiency virus 1, UniProt Q7ZJM1); test: Inhibition of HIV1 integrase-mediated strand transfer
# [3] = Cytotoxicity against human MAGI cells by MTS assay; type: cell-based
# [4] = Therapeutic index, ratio of CC50 for human MAGI cells to EC50 for HIV1; type: cell-based
# [5] = system: Human immunodeficiency virus 1; test: Antiviral activity against HIV1 infected in human MT4 cells; details: Human immunodeficiency virus 1, MT4
# [6] = Cytotoxicity against PBMC; type: cell-based; details: human
# Chain of Human immunodeficiency virus type 1 integrase (Q7ZJM1 whole entry): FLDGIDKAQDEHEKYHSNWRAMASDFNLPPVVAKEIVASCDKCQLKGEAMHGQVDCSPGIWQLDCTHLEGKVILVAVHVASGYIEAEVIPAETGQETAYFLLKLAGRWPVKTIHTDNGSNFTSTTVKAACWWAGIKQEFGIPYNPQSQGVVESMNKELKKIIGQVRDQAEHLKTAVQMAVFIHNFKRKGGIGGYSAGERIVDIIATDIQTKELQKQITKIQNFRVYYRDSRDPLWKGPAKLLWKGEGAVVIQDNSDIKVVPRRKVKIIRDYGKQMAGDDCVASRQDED
EC50 [1],Compound,further results
2000 nM,O=C(O)/C(O)=C/C(=O)c1cc(Cc2ccccc2)cn(Cc2cccc(F)c2)c1=O,–
2400 nM,O=C(O)/C(O)=C/C(=O)c1cc(Cc2ccc(F)c(Cl)c2)cn(Cc2ccc(F)c(Cl)c2)c1=O,–
800 nM,O=C(O)/C(O)=C/C(=O)c1cc(Cc2ccc(F)cc2F)cn(Cc2ccccc2)c1=O,–
1000 nM,Cc1cc(F)ccc1Cc1cc(C(=O)/C=C(\O)C(=O)O)c(=O)n(Cc2ccc(F)cc2)c1,–
1100 nM,N#Cc1ccc(Cn2cc(Cc3ccccc3F)cc(C(=O)/C=C(\O)C(=O)O)c2=O)cc1,–
1800 nM,COc1ccc(Cn2cc(Cc3ccccc3)cc(C(=O)/C=C(\O)C(=O)O)c2=O)cc1,–
800 nM,O=C(O)/C(O)=C/C(=O)c1cc(Cc2ccc(F)cc2)cn(Cc2ccc(F)cc2)c1=O,–
2200 nM,O=C(O)/C(O)=C/C(=O)c1cc(Cc2ccc(F)c(Cl)c2)cn(Cc2ccccc2F)c1=O,–
2200 nM,Cc1cccc(Cn2cc(Cc3ccc(F)c(Cl)c3)cc(C(=O)/C=C(\O)C(=O)O)c2=O)c1,–
1900 nM,O=C(O)/C(O)=C/C(=O)c1cc(Cc2cccc(Cl)c2)cn(Cc2ccccc2F)c1=O,–
1100 nM,O=C(O)/C(O)=C/C(=O)c1cc(Cc2cccc(Cl)c2)cn(Cc2cccc(Cl)c2)c1=O,–
1900 nM,O=C(O)/C(O)=C/C(=O)c1cc(Cc2ccccc2F)cn(Cc2cccc(F)c2)c1=O,–
1400 nM,O=C(O)/C(O)=C/C(=O)c1cc(Cc2cccc(Cl)c2)cn(Cc2ccc(F)cc2)c1=O,–
1500 nM,O=C(O)/C(O)=C/C(=O)c1cc(Cc2cccc(Cl)c2F)cn(Cc2cccc(Cl)c2)c1=O,–
1500 nM,O=C(O)/C(O)=C/C(=O)c1cc(Cc2ccccc2)cn(Cc2c(F)cccc2F)c1=O,–
> 5000 nM,O=C(O)/C(O)=C/C(=O)c1cc(Cc2cccc(C(=O)O)c2)cn(Cc2ccccc2)c1=O,–
700 nM,O=C(O)/C(O)=C/C(=O)c1cc(Cc2ccccc2F)cn(Cc2cccc(Cl)c2)c1=O,–
46 nM,CC(C)OC(=O)/C(O)=C/C(=O)c1cc(Cc2ccc(F)cc2F)cn(Cc2ccc(F)cc2F)c1=O,–
> 5000 nM,Cc1ccc(Cn2cc(Cc3ccc(F)c(Cl)c3)cc(C(=O)/C=C(\O)C(=O)O)c2=O)cc1,–

EC50 [1],Compound,further results
1300 nM,Cc1cc(F)ccc1Cc1cc(C(=O)/C=C(\O)C(=O)O)c(=O)n(Cc2ccccc2)c1,–
700 nM,O=C(O)/C(O)=C/C(=O)c1cc(Cc2ccccc2F)cn(Cc2ccccc2F)c1=O,–
700 nM,O=C(O)/C(O)=C/C(=O)c1cc(Cc2ccccc2)cn(Cc2cccc(Cl)c2F)c1=O,–
600 nM,O=C(O)/C(O)=C/C(=O)c1cc(Cc2ccc(F)cc2F)cn(Cc2ccc(F)cc2)c1=O,–
800 nM,O=C(O)/C(O)=C/C(=O)c1cc(Cc2ccccc2)cn(Cc2ccc(F)c(Cl)c2)c1=O,–
1400 nM,O=C(O)/C(O)=C/C(=O)c1cc(Cc2ccc(F)cc2)cn(Cc2c(F)cccc2F)c1=O,–
2500 nM,Cc1ccc(Cn2cc(Cc3cccc(Cl)c3)cc(C(=O)/C=C(\O)C(=O)O)c2=O)cc1,–
1400 nM,O=C(O)/C(O)=C/C(=O)c1cc(Cc2ccc(F)c(Cl)c2)cn(Cc2ccc(F)cc2F)c1=O,–
> 5000 nM,COc1ccc(Cc2cc(C(=O)/C=C(\O)C(=O)O)c(=O)n(Cc3ccc(OC)cc3)c2)cc1,–
> 5000 nM,O=C(O)/C(O)=C/C(=O)c1cc(Cc2ccc(F)c(Cl)c2)cn(Cc2ccc(F)cc2)c1=O,–
–,O=C(O)C(=O)CC(=O)c1cccn1Cc1ccc(F)cc1,EC50 [5]: 1000 nM
600 nM,O=C(O)/C(O)=C/C(=O)c1cc(Cc2ccccc2F)cn(Cc2ccc(F)cc2F)c1=O,–
600 nM,O=C(O)/C(O)=C/C(=O)c1cc(Cc2ccccc2)cn(Cc2ccc(F)c(Cl)c2F)c1=O,–
1000 nM,O=C(O)/C(O)=C/C(=O)c1cc(Cc2ccccc2)cn(Cc2ccc(F)cc2)c1=O,–
700 nM,Cc1cccc(Cn2cc(Cc3ccc(F)cc3F)cc(C(=O)/C=C(\O)C(=O)O)c2=O)c1,–
600 nM,O=C(O)/C(O)=C/C(=O)c1cc(Cc2ccccc2)cn(Cc2ccc(F)cc2F)c1=O,–
1300 nM,Cc1cc(F)ccc1Cc1cc(C(=O)/C=C(\O)C(=O)O)c(=O)n(Cc2ccccc2F)c1,–
2400 nM,O=C(O)/C(O)=C/C(=O)c1cc(Cc2cccc(Cl)c2F)cn(Cc2cccc(Cl)c2F)c1=O,–
2500 nM,O=C(O)/C(O)=C/C(=O)c1cc(Cc2cccc(Cl)c2)cn(Cc2ccc(Cl)cc2)c1=O,–

EC50 [1],Compound,further results
300 nM,O=C(O)/C(O)=C/C(=O)c1cc(Cc2ccc(F)cc2F)cn(Cc2ccc(F)cc2F)c1=O,–
800 nM,O=C(O)/C(O)=C/C(=O)c1cc(Cc2ccccc2F)cn(Cc2ccc(F)cc2)c1=O,–
1600 nM,Cc1ccc(Cn2cc(Cc3ccc(F)cc3)cc(C(=O)/C=C(\O)C(=O)O)c2=O)cc1,–
1200 nM,O=C(O)/C(O)=C/C(=O)c1cc(Cc2cccc(Cl)c2)cn(Cc2ccc(F)c(Cl)c2)c1=O,–
1200 nM,O=C(O)/C(O)=C/C(=O)c1cc(Cc2ccc(F)cc2)cn(Cc2cccc(Cl)c2)c1=O,–
–,O=C(/C=C(\O)c1nc[nH]n1)c1ccc(Cc2ccc(F)cc2)o1 [S-1360],CC50 [6]: 110000 nM
900 nM,Cc1cccc(Cn2cc(Cc3ccccc3F)cc(C(=O)/C=C(\O)C(=O)O)c2=O)c1,–
1000 nM,O=C(O)/C(O)=C/C(=O)c1cc(Cc2ccc(F)cc2)cn(Cc2cccc(F)c2)c1=O,–
1400 nM,O=C(O)/C(O)=C/C(=O)c1cc(Cc2cccc(Cl)c2)cn(Cc2cccc(Cl)c2F)c1=O,–
900 nM,O=C(O)/C(O)=C/C(=O)c1cc(Cc2ccccc2)cn(Cc2cc(Cl)ccc2F)c1=O,–
5100 nM,O=C(O)/C(O)=C/C(=O)c1cc(Cc2ccc(F)c(Cl)c2)cn(Cc2c(F)cccc2F)c1=O,–
1400 nM,Cc1cccc(Cc2cc(C(=O)/C=C(\O)C(=O)O)c(=O)n(Cc3cccc(Cl)c3F)c2)c1,–
700 nM,O=C(O)/C(O)=C/C(=O)c1cc(Cc2ccc(F)cc2)cn(Cc2ccccc2F)c1=O,–
700 nM,O=C(O)/C(O)=C/C(=O)c1cc(Cc2ccc(F)cc2)cn(Cc2cccc(F)c2F)c1=O,–
800 nM,O=C(O)/C(O)=C/C(=O)c1cc(Cc2ccccc2Cl)cn(Cc2ccc(F)cc2F)c1=O,–
900 nM,O=C(O)/C(O)=C/C(=O)c1cc(Cc2ccccc2)cn(Cc2cccc(F)c2F)c1=O,–
800 nM,O=C(O)/C(O)=C/C(=O)c1cc(Cc2ccccc2F)cn(Cc2cccc(F)c2F)c1=O,–
700 nM,Cc1ccc(Cn2cc(Cc3ccccc3F)cc(C(=O)/C=C(\O)C(=O)O)c2=O)cc1,–
900 nM,O=C(O)/C(O)=C/C(=O)c1cc(Cc2ccccc2)cn(Cc2ccccc2F)c1=O,–

Compound,EC50 [1],further results
CC(C)OC(=O)/C(O)=C/C(=O)c1cc(Cc2ccc(F)cc2F)cn(Cc2ccccc2F)c1=O,9 nM,IC50 [2]: > 475 nM; CC50 [3]: 135000 nM; CC90 [3]: > 200000 nM; Ratio CC50/EC50 [4]: 15000
O=C(O)/C(O)=C/C(=O)c1cc(Cc2ccccc2)cn(Cc2ccccc2)c1=O,2100 nM,IC50 [2]: 70 nM
